The target in data set [1] is T1, Metabotropic glutamate receptor 4 (Homo sapiens, UniProt Q14833). Nature of the data set: Positive allosteric modulation of human mGlu4 receptor expressed in CHO cells co-expressing Gqi5 assessed as increase in glutamate-induced calcium mobilization preincubated for 142 secs followed by EC20 glutamate addition and subsequent EC80 glutamate addition after 147 secs by Fluo-4-AM dye based fluorescence assay. The format is functional, cell-based. A digest of the protocol:
(§1)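 CHO cells expressing human mGlu4 and Gqi5, plated at 30,000 cells/well and grown overnight at 37 °C, 5% CO2. Cells were loaded with 1 μM Fluo-4 AM for 45 min at 37 °C in HBSS/20 mM HEPES/2.5 mM probenecid. Compounds were run as 10-point, 1:3 dilution series. After 142 s, EC20 glutamate was added; 147 s later, EC80 glutamate. Fluorescence was normalized to the maximal glutamate response. EC50 and %Glu Max were fitted by four-parameter logistic, with maximum normalized to PHCCC.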
Background: Calcium assays in cells follow changes in intracellular calcium, usually with a dye or a luminescent sensor.

Data set [2] concerns the target T1, Metabotropic glutamate receptor 4. Briefly: Positive allosteric modulation of human mGlu4 receptor expressed in CHO cells co-expressing Gqi5 assessed as increase in glutamate-induced calcium mobilization preincubated for 142 secs followed by EC20 glutamate addition and measured after 147 secs by Fluo-4-AM dye based fluorescence assay relative to control. Format: functional, cell-based. The method, boiled down:
as §1

Data set [3] in a line: Intrinsic clearance in human liver microsomes at 1 uM preincubated for 5 mins followed by NADPH addition measured up to 45 mins by LC-MS/MS analysis. Format: ADME, Microsome. The note with it: read-out: CLH. The method, boiled down:
(§2)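 Intrinsic and predicted hepatic clearance derived from liver microsome incubations.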

Data set [4] can be described thus: Intrinsic clearance in rat liver microsomes at 1 uM preincubated for 5 mins followed by NADPH addition measured up to 45 mins by LC-MS/MS analysis. The format is ADME, Microsome. The settings on record: read-out: CLH. A digest of the protocol:
as §2
(Microsomes from liver hold many membrane-bound enzymes, among them those of drug oxidation.)

The nature of data set [5]: Fraction unbound in human plasma after 4 hrs by equilibrium dialysis method. Format: ADME, cell-free. (In general: In equilibrium dialysis only unbound substance equilibrates across the membrane.)
Data set [6] can be described thus: Fraction unbound in rat plasma after 4 hrs by equilibrium dialysis method. The format is ADME, cell-free.
The next data set deals with T2, Cytochrome P450 1A2 (Homo sapiens, UniProt P05177).
T2 sequence (P05177 whole entry): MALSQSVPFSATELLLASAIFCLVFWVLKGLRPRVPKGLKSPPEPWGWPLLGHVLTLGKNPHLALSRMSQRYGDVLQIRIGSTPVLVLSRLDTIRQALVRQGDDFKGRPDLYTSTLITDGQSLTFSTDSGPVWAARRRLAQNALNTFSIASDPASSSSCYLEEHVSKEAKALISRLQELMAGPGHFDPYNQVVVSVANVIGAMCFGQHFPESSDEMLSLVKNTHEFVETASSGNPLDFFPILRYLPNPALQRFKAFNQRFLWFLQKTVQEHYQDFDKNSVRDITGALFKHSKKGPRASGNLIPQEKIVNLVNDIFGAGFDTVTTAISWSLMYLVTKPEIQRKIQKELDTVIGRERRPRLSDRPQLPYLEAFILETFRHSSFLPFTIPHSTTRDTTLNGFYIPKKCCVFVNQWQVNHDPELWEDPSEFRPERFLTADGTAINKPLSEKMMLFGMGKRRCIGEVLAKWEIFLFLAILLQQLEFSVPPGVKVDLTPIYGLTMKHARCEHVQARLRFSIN
Nature of the data set: Inhibition of CYP1A2 in human liver microsomes using phenacetin as substrate preincubated for 15 mins followed by substrate addition and measured after 8 mins by LC-MS/MS analysis. The format is ADME. The method, boiled down: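 IC50 for CYP1A2 inhibition determined in human liver microsomes using specific probe substrate-metabolite pairs.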

Data set [7] addresses Metabotropic glutamate receptor 4 (Rattus norvegicus, UniProt P31423). Briefly: Positive allosteric modulation of rat mGlu4 receptor expressed in HEK cells co-expressing GIRK1/2 assessed as increase in glutamate-induced thallium flux preincubated for 140 secs followed by glutamate addition and measured after 2.5 mins by FluoZin-2-AM dye based fluorescence assay. Format: cell-based. The method, boiled down:
(§3)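 HEK cells co-expressing rat mGlu4 and GIRK1/2 were loaded for 1 h at room temperature with FluoZin-2 AM (330 nM final) in HBSS/20 mM HEPES pH 7.4. Compound was incubated 140 s, then thallium buffer with or without agonist was added. Reading continued for 2.5 min at room temperature. Potency was fitted by four-parameter logistic.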

The target in data set [8] is Metabotropic glutamate receptor 4 (Rattus norvegicus) (UniProt P31423). Nature of the data set: Positive allosteric modulation of rat mGlu4 receptor expressed in HEK cells co-expressing GIRK1/2 assessed as increase in glutamate-induced thallium flux preincubated for 140 secs followed by glutamate addition and measured after 2.5 mins by FluoZin-2-AM dye based fluorescence assay relative to control. Format: cell-based. The method, boiled down: as §3
Metabotropic glutamate receptor 4 (Rattus norvegicus), sequence (P31423 whole entry): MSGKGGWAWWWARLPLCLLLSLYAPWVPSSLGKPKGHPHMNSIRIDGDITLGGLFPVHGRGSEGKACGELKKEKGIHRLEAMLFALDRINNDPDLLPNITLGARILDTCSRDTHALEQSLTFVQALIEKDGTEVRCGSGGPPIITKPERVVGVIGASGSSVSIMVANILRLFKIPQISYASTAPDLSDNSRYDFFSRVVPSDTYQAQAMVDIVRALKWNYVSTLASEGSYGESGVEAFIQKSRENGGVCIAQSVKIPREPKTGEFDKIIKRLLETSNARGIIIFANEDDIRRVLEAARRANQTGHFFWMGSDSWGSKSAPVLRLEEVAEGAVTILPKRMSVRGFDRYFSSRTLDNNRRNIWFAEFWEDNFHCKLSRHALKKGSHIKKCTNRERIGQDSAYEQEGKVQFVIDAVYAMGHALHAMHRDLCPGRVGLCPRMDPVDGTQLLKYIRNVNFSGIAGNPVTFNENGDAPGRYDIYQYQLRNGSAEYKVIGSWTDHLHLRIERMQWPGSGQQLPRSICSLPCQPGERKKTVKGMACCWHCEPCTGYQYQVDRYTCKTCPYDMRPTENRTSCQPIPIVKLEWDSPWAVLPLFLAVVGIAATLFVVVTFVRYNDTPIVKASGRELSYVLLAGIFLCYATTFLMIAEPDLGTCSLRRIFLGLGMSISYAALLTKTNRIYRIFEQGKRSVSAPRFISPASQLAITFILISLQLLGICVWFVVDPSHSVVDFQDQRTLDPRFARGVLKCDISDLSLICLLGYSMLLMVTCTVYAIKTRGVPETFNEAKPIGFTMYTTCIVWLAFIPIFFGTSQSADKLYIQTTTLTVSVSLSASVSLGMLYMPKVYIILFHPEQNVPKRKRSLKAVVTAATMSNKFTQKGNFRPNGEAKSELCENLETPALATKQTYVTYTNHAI

Data set [9] is described as follows: Clearance in rat administered as iv cassette dose. The format is ADME, organism-based. The note with it: in vivo. The method, boiled down: (§4)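 IV cassette in male Sprague-Dawley rats (~300 g, n = 1 per experiment), cannulated in carotid artery and jugular vein and acclimated about one week. Plasma clearance, Vss, t1/2 and MRT were derived.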
A short description of data set [10]: Half life in rat administered as iv cassette dose. The note with it: in vivo. Format: ADME, organism-based. A digest of the protocol: as §4

Where only a bound is given, the exact number is not on record here.

14 compounds from ChEMBL document CHEMBL4308847, “Discovery, Structure-Activity Relationship, and Biological Characterization of a Novel Series of 6-((1 H-Pyrazolo[4,3- b]pyridin-3-yl)amino)-benzo[ d]isothiazole-3-carboxamides as Positive Allosteric Modulators of the Metabotropic Glutamate Receptor 4 (mGlu4)” (J Med Chem, 2018) can be followed below.

T1 sequence (Q14833 whole entry): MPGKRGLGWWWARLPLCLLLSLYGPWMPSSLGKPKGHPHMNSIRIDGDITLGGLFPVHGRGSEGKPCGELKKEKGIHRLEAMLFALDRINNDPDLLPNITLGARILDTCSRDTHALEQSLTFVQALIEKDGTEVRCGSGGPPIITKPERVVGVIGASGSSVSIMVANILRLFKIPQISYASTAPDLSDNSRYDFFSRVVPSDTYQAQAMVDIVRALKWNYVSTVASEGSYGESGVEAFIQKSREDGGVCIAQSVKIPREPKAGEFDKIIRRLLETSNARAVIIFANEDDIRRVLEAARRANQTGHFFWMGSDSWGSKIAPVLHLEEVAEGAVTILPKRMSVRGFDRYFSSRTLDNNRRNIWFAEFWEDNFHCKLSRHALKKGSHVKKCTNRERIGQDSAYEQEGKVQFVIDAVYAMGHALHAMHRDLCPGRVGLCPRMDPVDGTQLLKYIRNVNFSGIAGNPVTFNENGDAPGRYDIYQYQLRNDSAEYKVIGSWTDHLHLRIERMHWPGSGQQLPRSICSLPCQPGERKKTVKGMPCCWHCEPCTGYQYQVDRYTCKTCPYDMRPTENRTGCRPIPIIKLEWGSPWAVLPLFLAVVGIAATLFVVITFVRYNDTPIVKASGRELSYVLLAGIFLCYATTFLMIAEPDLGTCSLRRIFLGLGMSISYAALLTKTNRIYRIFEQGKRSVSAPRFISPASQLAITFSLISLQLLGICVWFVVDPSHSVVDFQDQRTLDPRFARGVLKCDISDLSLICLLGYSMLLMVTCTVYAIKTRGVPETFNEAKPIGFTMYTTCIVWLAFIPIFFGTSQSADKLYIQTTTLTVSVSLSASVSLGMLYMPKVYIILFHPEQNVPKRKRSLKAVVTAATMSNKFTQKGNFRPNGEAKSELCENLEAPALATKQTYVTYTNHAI
Metabotropic glutamate receptor 4 (Rattus norvegicus, UniProt P31423), sequence (P31423 whole entry): as the sequence (P31423 whole entry) above

`Cc1noc2ccc(Nc3n[nH]c4ncc(F)cc34)cc12`: the EC50 in data set [1] turned out to be 219 nM; in [7], 190 nM. Also, the %max in data set [2] was 54%; in [8], 121%. The CLint scaled at 1 µM in data set [3] was found to be 23.6 mL/min/kg; in data set [4], 39.3 mL/min/kg. The values for the unbound share (fraction unbound) at 4 h in data set [5] and in data set [6] were 0.054 and 0.044, respectively. This compound also had an IC50 on Cytochrome P450 1A2 of 500 nM.

In the case of `CCc1noc2cc(Nc3n[nH]c4cccnc34)ccc12`, the EC50 in data set [1] came to 1350 nM. In addition, in data set [2], the %max stood at 72%. The CLint scaled at 1 µM worked out at 69.9 mL/min/kg in data set [3] and 204 mL/min/kg in data set [4]. Also, the values for the fraction unbound at 4 h in [5] and in data set [6] were 0.027 and 0.037, respectively. The compound also had an IC50 at Cytochrome P450 1A2 below 100 nM.

Turning to `CC(F)(F)c1noc2cc(Nc3n[nH]c4cccnc34)ccc12`, the values for the EC50 in [1] and in data set [7] were 678 nM and 1600 nM, respectively. Further, the results for the %max in data set [2] and in data set [8] were 58.8% and 83.8%, respectively. Moreover, the CLint scaled at 1 µM in [3] worked out at 24.6 mL/min/kg; in data set [4], 11 mL/min/kg. Moreover, the fraction unbound at 4 h in data set [5] amounted to 0.003; in data set [6] it was 0.017. For the same compound, half-maximal inhibition on Cytochrome P450 1A2 (IC50) required 500 nM. In data set [9], this compound had a clearance of 27.8 mL/min/kg. Further, the half-life in data set [10] stood at 1.51 h.

On to `CCC(CC)c1noc2cc(Nc3n[nH]c4cccnc34)ccc12`, for which, in data set [1], the EC50 came to 129 nM. Besides, the %max in data set [2] came to 92%. Moreover, the CLint scaled at 1 µM was determined as 84.2 mL/min/kg in [3] and 488 mL/min/kg in data set [4]. Further, the free fraction (fraction unbound) at 4 h stood at 0.009 in data set [5] and 0.019 in data set [6]. Moreover, at Cytochrome P450 1A2, the IC50 turned out to be 1000 nM.

As for `c1cnc2c(Nc3ccc4c(C5CC5)nsc4c3)n[nH]c2c1`, in data set [1], the 50% effective concentration (EC50) stood at 81 nM. Further, in [2], the %max is 76%. For the same compound, the CLint scaled at 1 µM worked out at 28.9 mL/min/kg in data set [3] and 176 mL/min/kg in data set [4]. Besides, the fraction unbound at 4 h in data set [5] was found to be 0.009; in data set [6] it was 0.014. This compound also yielded an IC50 on Cytochrome P450 1A2 of 400 nM.

With `CC(C)(C)Cc1nsc2cc(Nc3n[nH]c4nccnc34)cnc12`, the results for the EC50 in data set [1] and in [7] were 105 nM and 158 nM, respectively. For the same compound, the %max in data set [2] worked out at 54%; in data set [8], 112%. Besides, the CLint scaled at 1 µM in data set [3] turned out to be 40.2 mL/min/kg; in data set [4], 189 mL/min/kg. Also, the fraction unbound at 4 h in data set [5] was 0.013; in data set [6] it was 0.011. Moreover, the IC50 at Cytochrome P450 1A2 was above 30000 nM.

For `CC(=O)N1CCC(c2nsc3cc(Nc4n[nH]c5cccnc45)ccc23)CC1`, the %max was found to be 79% in data set [2] and 98.9% in data set [8]. Also, the CLint scaled at 1 µM in data set [3] was found to be 15.8 mL/min/kg; in data set [4], 21 mL/min/kg. The fraction unbound at 4 h in [5] is 0.042; in data set [6] it was 0.039. The compound further showed an IC50 against Cytochrome P450 1A2 of 21700 nM. Moreover, the EC50 in [7] worked out at 166 nM.

Consider `c1cnc2c(Nc3ccc4c(C5CCC5)noc4c3)n[nH]c2c1`, for which, in data set [1], the EC50 was determined as 851 nM. The %max in data set [2] worked out at 88%. Also, the results for the CLint scaled at 1 µM in [3] and in [4] were 83.2 mL/min/kg and 1220 mL/min/kg, respectively. Further, the free fraction (fraction unbound) at 4 h stood at 0.026 in [5] and 0.016 in [6]. The same compound returned an IC50 against Cytochrome P450 1A2 of 1800 nM.

As to `c1cnc2c(Nc3ccc4c(C5CC5)nsc4c3)n[nH]c2n1`, the EC50 in [1] was found to be 68 nM. Further, the %max in data set [2] came to 73%. Moreover, the CLint scaled at 1 µM in data set [3] was determined as 41.2 mL/min/kg; in data set [4], 59.4 mL/min/kg. The results for the fraction unbound at 4 h in [5] and in data set [6] were 0.012 and 0.008, respectively. In addition, the 50% inhibitory concentration (IC50) against Cytochrome P450 1A2 is 700 nM.

Regarding `FC1(F)CCN(Cc2nsc3cc(Nc4n[nH]c5cccnc45)cnc23)CC1`, in data set [2], the %max was found to be 84%. Also, the CLint scaled at 1 µM amounted to 27.5 mL/min/kg in data set [3] and 1080 mL/min/kg in data set [4]. The Fu entry in data set [5] (4 h) and in data set [6] (4 h) was “Nd(Unstable)” each time. The compound further had an IC50 on Cytochrome P450 1A2 above 30000 nM.

With `c1cnc2c(Nc3ccc4c(C5CCCC5)noc4c3)n[nH]c2c1`, the figures for the EC50 in data set [1] and in data set [7] were 723 nM and 680 nM, respectively. The %max in data set [2] was found to be 87.6%; in data set [8], 97.9%. The CLint scaled at 1 µM in [3] was found to be 30.7 mL/min/kg; in data set [4], 398 mL/min/kg. Moreover, the values for the fraction unbound at 4 h in [5] and in [6] were 0.01 and 0.007, respectively. This compound had a concentration for half-maximal inhibition (IC50) against Cytochrome P450 1A2 of 1200 nM. Also, in [9], the clearance is 62.1 mL/min/kg. Moreover, in data set [10], the half-life amounted to 1.67 h.

Consider `Cc1noc2ccc(Nc3n[nH]c4cccnc34)cc12`, for which the concentration giving a half-maximal response (EC50) is 75.9 nM in data set [1] and 95.5 nM in data set [7]. Besides, the %max in [2] came to 91%; in data set [8] it was 105%. Also, the CLint scaled at 1 µM stood at 14.8 mL/min/kg in data set [3] and 31.8 mL/min/kg in [4]. Moreover, the fraction unbound at 4 h is 0.062 in data set [5] and 0.058 in data set [6]. This compound also displayed an IC50 at Cytochrome P450 1A2 below 100 nM.

As for `CC(C)(C)Cc1noc2cc(Nc3n[nH]c4cccnc34)ccc12`, the EC50 was 1300 nM in data set [1] and 542 nM in data set [7]. Moreover, the %max stood at 68.9% in data set [2] and 84.8% in [8]. Further, the CLint scaled at 1 µM in [3] turned out to be 7.3 mL/min/kg; in [4] it was 86.9 mL/min/kg. Further, the fraction unbound at 4 h in [5] was found to be 0.016; in [6], 0.022. This compound came in with an IC50 at Cytochrome P450 1A2 of 1100 nM. The compound further came in with a clearance in [9] of 43.2 mL/min/kg. Besides, in [10], the half-life stood at 1.33 h.

For the compound `CC(C)(C)Cc1nsc2cc(Nc3n[nH]c4cccnc34)cnc12`, the EC50 in [1] is 74 nM. Besides, the %max in data set [2] came to 51%. Also, the CLint scaled at 1 µM in data set [3] turned out to be 24.7 mL/min/kg; in data set [4], 277 mL/min/kg. Further, the unbound share (fraction unbound) at 4 h in [5] was determined as 0.006; in data set [6] it was 0.016. This compound also gave an IC50 on Cytochrome P450 1A2 of 22100 nM.

The term EC50 denotes the concentration that produces a half-maximal response. A word on the fraction unbound: it is the share of the substance not bound to proteins or other matrix. A lower fraction unbound goes with extensive binding. The IC50 is the midpoint of a concentration-inhibition curve. Low values mean greater potency, high ones weaker potency. By clearance is commonly meant the rate of elimination divided by the concentration. High values mean efficient removal, low ones inefficient removal. What is called half-life is the time needed for the level to fall by half in the phase considered. Low readings indicate rapid decline, high ones slow decline.
